{"source": "paper PMC7933111", "about": "(ACS chemical neuroscience, 2021)", "key": {"C57BL/6 wild-type mice": {"test_system": "C57BL/6 wild-type mice", "assay": "Head-twitch response", "assay_type": "in vivo, mouse", "details": "for effect of antagonist pretreatment on HTR in mice administered 1-NP or 2-NP: 5-HT1AR antagonist WAY100635 or 5-HT2CR antagonist SB-242084 pretreatment; for HTR counts vs vehicle: 5 mg/kg, first 30 min postinjection, wild-type"}, "5-HT2AR [1]": {"target": "T1, 5-HT2AR (Homo sapiens, UniProt P28223)", "T1 sequence (P28223 whole entry)": "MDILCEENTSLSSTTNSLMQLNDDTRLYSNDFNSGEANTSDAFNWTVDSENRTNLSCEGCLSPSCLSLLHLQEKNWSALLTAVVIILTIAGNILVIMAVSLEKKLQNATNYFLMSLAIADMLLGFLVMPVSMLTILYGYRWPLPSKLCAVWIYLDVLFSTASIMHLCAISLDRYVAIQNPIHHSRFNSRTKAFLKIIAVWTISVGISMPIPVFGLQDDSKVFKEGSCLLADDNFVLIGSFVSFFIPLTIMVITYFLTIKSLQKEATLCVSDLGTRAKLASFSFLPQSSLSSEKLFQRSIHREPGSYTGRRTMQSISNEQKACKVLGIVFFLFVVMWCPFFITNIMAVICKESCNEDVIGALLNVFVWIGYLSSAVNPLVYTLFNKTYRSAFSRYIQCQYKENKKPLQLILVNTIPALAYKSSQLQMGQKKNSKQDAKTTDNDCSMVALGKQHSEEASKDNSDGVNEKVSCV", "assay_type": "binding"}, "5-HT2AR [2]": {"target": "T1, 5-HT2AR", "assay": "Intracellular Ca2+ mobilization", "assay_type": "cell-based", "details": "for Emax: HEK293, read-out: Emax (Ca2+ mobilization)"}, "5-HT2A-KO mice": {"test_system": "5-HT2A-KO mice", "assay": "Head-twitch response", "assay_type": "in vivo, mouse", "details": "5 mg/kg, first 30 min postinjection", "summary_of_the_method": "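Adult (8–16 weeks) male 5-HT2A-KO mice rederived from 129sv (F5), from the authors' colony. After 30 min of chamber habituation for baseline, mice were dosed and followed 90 min by magnetometer. HTR counts were automated with minor visual checking and summed over the first 30 min post-injection, then compared with vehicle by one-way ANOVA with Bonferroni post hoc; n = 5–12.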"}, "[3]": {"test_system": "rats trained to distinguish DOM from vehicle", "details": "cited from earlier work"}, "mice [4]": {"test_system": "mice", "assay": "GI effect of 5-HTP in mice", "assay_type": "in vivo, mouse", "details": "i.p., data not shown"}, "5-HT2AR [5]": {"test_system": "5-HT2AR", "assay": "IP1 accumulation in vivo", "parameters": "species or system mouse", "summary_of_the_method": "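Male C57BL/6 mice, 10 weeks old, received LiCl 200 mg/kg and returned home 30 min before treatment; co-administered antagonist was given in the same solution. Mice were decapitated 60 min later, and frontal cortex and posterior cerebellum were frozen at −80 °C. Tissue was bead-lysed at 4 °C in kit buffer with 50 mM LiCl and centrifuged at 17 000g. HTRF was read in duplicate; inverted 615/665 ratio, cortex/cerebellum fold-change; n = 3/group.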"}, "mice [6]": {"test_system": "mice", "assay": "Quantification of feces", "assay_type": "in vivo, mouse", "summary_of_the_method": "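Mice habituated to the monitoring chambers and to i.p. injections were acclimated 30 min, then injected i.p. with drug(s) or saline vehicle at 10 μL/g. Feces were counted over the first 30 min; pellets present before or immediately after injection were excluded. n = 9; two-way ANOVA with Bonferroni post hoc.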"}, "5-HT2AR [7]": {"target": "T1, 5-HT2AR", "assay": "IP1 accumulation in vitro", "assay_type": "cell-based", "details": "single concentration, 30 min at 37 °C"}, "c-fos, egr-1, egr-2 [8]": {"test_system": "c-fos, egr-1, egr-2", "assay": "Immediate early gene expression in somatosensory cortex, 5-HT2AR-KO mice", "assay_type": "in vivo, mouse", "details": "5 mg/kg, 60 min, 5-HT2AR-KO littermates", "summary_of_the_method": "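Adult (10–20 weeks) 129S6/SvEv 5-HT2AR-KO mice, born to Htr2a± heterozygote breeders. Somatosensory cortex was taken 60 min after 5 mg/kg test compound or vehicle, and c-fos, egr-1 and egr-2 expression was measured alongside a housekeeping gene; n = 5.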"}, "c-fos, egr-1, egr-2 [9]": {"test_system": "c-fos, egr-1, egr-2", "assay": "Immediate early gene expression in somatosensory cortex, wild-type mice", "assay_type": "in vivo, mouse", "details": "5 mg/kg, 60 min, wild-type 129S6/SvEv"}, "5-HT2AR [10]": {"target": "5-HT2AR", "assay": "[3H]ketanserin binding displacement, mouse frontal cortex membranes", "details": "5 nM [3H]ketanserin"}, "5-HT2AR [11]": {"target": "T1, 5-HT2AR", "assay_type": "binding", "remark": "listed apart in the source"}}, "note": "Like-named read-outs stand apart in the source and are kept apart here."}
{"compound": "6-chloro-2,3-dihydro-5-methyl-N-[6-[(2-methyl-3-pyridinyl)oxy]-3-pyridinyl]-1H-indole-1-carboxyamide dihydrochloride [SB-242084]", "values": [{"measurement": "effect of antagonist pretreatment on HTR in mice administered 1-NP or 2-NP", "setting": "C57BL/6 wild-type mice", "value": "did not significantly affect HTR"}]}
{"compound": "c1ccc2c(N3CCNCC3)cccc2c1", "note": "[1-NP, 1-(naphthalen-1-yl)piperazine]", "values": [{"measurement": "HTR counts vs vehicle", "setting": "C57BL/6 wild-type mice", "value": "Neither isoquipazine nor 1-NP produced changes in HTR counts"}, {"measurement": "HTR dose-response", "setting": "C57BL/6 wild-type mice; i.p.", "value": "apparent suppression of HTR counts at all tested doses"}, {"measurement": "Ki", "setting": "5-HT2AR [1]", "value": 0.1, "unit": "µM"}]}
{"compound": "c1ccc2cc(N3CCNCC3)ccc2c1", "note": "[2-NP, 1-(naphthalen-2-yl)piperazine]", "values": [{"measurement": "HTR counts vs vehicle", "setting": "C57BL/6 wild-type mice", "value": "increase in HTR that differed statistically from vehicle"}, {"measurement": "ED50", "setting": "C57BL/6 wild-type mice; Mus musculus, ip, read-out: ED50 (HTR)", "value": "0.42 ± 0.2", "unit": "mg/kg"}, {"measurement": "HTR dose-response", "setting": "C57BL/6 wild-type mice; i.p.", "value": "dose-dependent"}, {"measurement": "EC50", "setting": "5-HT2AR [2]", "value": 0.15, "unit": "µM"}, {"measurement": "Emax", "setting": "5-HT2AR [2]", "value": 48.9, "unit": "%"}, {"measurement": "HTR vs vehicle in 5-HT2AR-KO mice", "setting": "5-HT2A-KO mice", "value": "did not differ"}, {"measurement": "generalization for the DOM stimulus", "setting": "[3]", "value": "full generalization"}, {"measurement": "Ki", "setting": "5-HT2AR [1]", "value": 0.724, "unit": "µM"}]}
{"compound": "N[C@@H](Cc1c[nH]c2ccc(O)cc12)C(=O)O", "note": "[5-HTP, 5-hydroxytryptophan]", "values": [{"measurement": "GI effect", "setting": "mice [4]", "value": "produced diarrhea"}]}
{"compound": "COc1cccc([C@H](O)C2CCN(CCc3ccc(F)cc3)CC2)c1OC", "note": "[M100907, (R)-(+)-α-(2,3-dimethoxyphenyl)-1-[2-(4-fluorophenyl)ethyl]-4-pipidinemethanol]", "values": [{"measurement": "effect on quipazine-induced IP1 accumulation in vivo", "setting": "5-HT2AR [5]; M100907 0.1 mg/kg with quipazine 5 mg/kg", "value": "successfully blocked"}]}
{"compound": "COc1ccccc1N1CCN(CCN(C(=O)C2CCCCC2)c2ccccn2)CC1.O=C(O)/C=C\\C(=O)O", "note": "[WAY100635, N-[2-[4-(2-methoxyphenyl)-1-piperazinyl]ethyl]-N-2-pyridinylcyclohexanecarboxamide maleate]", "values": [{"measurement": "effect of antagonist pretreatment on HTR in mice administered 1-NP or 2-NP", "setting": "C57BL/6 wild-type mice", "value": "did not significantly affect HTR"}]}
{"compound": "c1ccc2c(N3CCNCC3)nccc2c1", "note": "[isoquipazine, 1-(piperazin-1-yl)isoquinoline]", "values": [{"measurement": "HTR counts vs vehicle", "setting": "C57BL/6 wild-type mice", "value": "Neither isoquipazine nor 1-NP produced changes in HTR counts"}, {"measurement": "IC50", "setting": "5-HT2AR [2]", "value": 24.7, "unit": "µM"}, {"measurement": "Ki", "setting": "5-HT2AR [1]", "value": 3.8, "unit": "µM"}]}
{"compound": "Cc1nccn1CC1CCc2c(c3ccccc3n2C)C1=O", "note": "(stereo not drawn) [ondansetron, 1,2,3,9-tetrahydro-9-methyl-3-[(2-methyl-1H-imidazol-1-yl)methyl]-4H-carbazol-4-one]", "values": [{"measurement": "effect on quipazine-induced feces count increase", "setting": "mice [6]; ondansetron 1 mg/kg with quipazine 5 mg/kg, 30 min following cotreatment", "value": "successfully reduced"}]}
{"compound": "c1ccc2nc(N3CCNCC3)ccc2c1", "note": "[quipazine, 2-(piperazin-1-yl)quinoline]", "values": [{"measurement": "IP1 accumulation in frontal cortex vs vehicle", "setting": "5-HT2AR [5]; 5 mg/kg, LiCl 200 mg/kg pretreatment, 60 min", "value": "greater accumulation of IP1"}, {"measurement": "IP1 accumulation (in words)", "setting": "5-HT2AR [7]", "value": "robust increase of IP1 accumulation"}, {"measurement": "changes in c-fos, egr-1 and egr-2 expression", "setting": "c-fos, egr-1, egr-2 [8]", "value": "not observed"}, {"measurement": "effect on HTR counts", "setting": "C57BL/6 wild-type mice; different doses, i.p., 90 min recording", "value": "robust and long-lasting increase on HTR counts"}, {"measurement": "duration of HTR increase", "setting": "C57BL/6 wild-type mice; highest doses evaluated", "value": "over 90 min"}, {"measurement": "time of peak of HTR increase post injection", "setting": "C57BL/6 wild-type mice; i.p.", "value": "≤ 30", "unit": "min"}, {"measurement": "EC50", "setting": "5-HT2AR [2]", "value": 7.26, "unit": "µM"}, {"measurement": "Emax", "setting": "5-HT2AR [2]", "value": 44.3, "unit": "%"}, {"measurement": "cortical expression of c-fos, egr-1 and egr-2", "setting": "c-fos, egr-1, egr-2 [9]", "value": "exhibited changes in the cortical expression of c-fos, egr-1, and egr-2"}, {"measurement": "HTR vs vehicle in 5-HT2AR-KO mice", "setting": "5-HT2A-KO mice", "value": "did not differ"}, {"measurement": "effect on feces count", "setting": "mice [6]; quipazine 5 mg/kg, first 30 min", "value": "feces count increase"}, {"measurement": "pKi", "setting": "5-HT2AR [10]", "value": "5.601 ± 0.16"}, {"measurement": "Ki", "setting": "5-HT2AR [1]", "value": 20, "unit": "µM"}, {"measurement": "Ki", "setting": "5-HT2AR [11]", "value": 5.13, "unit": "µM"}]}
